We go through 20 molecules from ChEMBL document CHEMBL3585274, “Antiviral Activity of Diterpene Esters on Chikungunya Virus and HIV Replication” (J Nat Prod, 2015).

One data set has as its system Chikungunya virus. The data set is described as follows: Antiviral activity against chikungunya virus Indian ocean strain 899 infected in Vero cells assessed as virus-induced cytopathic effect after 6 to 7 days. Type of data set: functional, cell-based. Conditions: Indian ocean strain 899, Vero. A general note: Protection from cytopathic effect is a common read-out in antiviral testing.

Data set [1] deals with Human immunodeficiency virus 2. The data set is described as follows: Antiviral activity against HIV2 ROD infected in MT4 cells assessed as cell viability after 5 days by MTT assay. Conditions: Human immunodeficiency virus 2, ISOLATE ROD, MT4, 120 h. The class given is functional, organism-based. Put shortly:
(§1)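 MT-4 cells ([…] cells/mL suspension) infected with HIV-1 IIIB or HIV-2 ROD at 100−300 CCID50, with mock-infected wells run in parallel. Serial 5-fold compound dilutions in triplicate wells. Viability by MTT after 5 days, absorbance at 540 and 690 nm, median OD of three wells. Median ± median absolute deviation from ≥3 independent assays.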
A general note: Tetrazolium dyes change colour on reduction, which living cells bring about.

The nature of data set [2]: Selectivity index, CC50 for african green monkey Vero cells to EC50 for chikungunya virus Indian ocean strain 899. The class given is toxicity, cell-based. The conditions noted are these: read-out: Ratio CC50/EC50.
Data set [3] deals with Human immunodeficiency virus 1. The experiment in a line: Antiviral activity against HIV1 3B infected in MT4 cells assessed as cell viability after 5 days by MTT assay. Type of data set: functional, organism-based. Conditions: Human immunodeficiency virus 1, 3B, MT4, 120 h. Put shortly: as §1
Data set [4] is described as follows: Selectivity index, CC50 for african green monkey Vero cells to EC50 for HIV1 3B. The class given is toxicity, cell-based. The conditions noted are these: read-out: Ratio CC50/EC50. The method, boiled down: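 SI = CC50 in Vero cells ÷ EC50 against HIV-1 IIIB or HIV-2 ROD. CC50 is the 50% antimetabolic concentration from MTS dose−response in Vero. EC50 is from the MT-4/MTT 5-day antiviral assay.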

pEC50: −log10 of the molar value.

With `CCCCCCCCCC(=O)O[C@@H]1[C@@H](C)[C@@]2(O)[C@@H](C=C(CO)C[C@@]3(O)C(=O)C(C)=C[C@@H]23)[C@@H]2C(C)(C)[C@]12OC(=O)CCCCCCCCC`, the pEC50 was 5.82 in the data set with Chikungunya virus, less than 4.80 in data set [1] and less than 4.80 in data set [3]. The selectivity ratio in data set [2] turned out to be 2.2.

In the case of `CC(=O)O[C@@]12C[C@@H](C)[C@@]3(O)[C@@H](C=C(CO)C[C@]4(O)C(=O)C(C)=C[C@@H]34)[C@@H]1C2(C)C` [PROSTRATIN], the pEC50 was 5.57 with Chikungunya virus, 6.05 in data set [1] and 5.72 in data set [3]. Besides, the figures for the selectivity ratio in data set [2] and in data set [4] were 22.8 and 171, respectively.

Regarding `COc1cc(CC(=O)OCC2=C[C@H]3[C@@H]4C(C)(C)[C@]4(OC(C)=O)[C@H](OC(=O)Cc4ccccc4)[C@@H](C)[C@]3(O)[C@@H]3C=C(C)C(=O)[C@@]3(O)C2)ccc1O`, the pEC50 was 5.77 with Chikungunya virus, 7.10 in data set [1] and 6.12 in data set [3]. For the same molecule, the selectivity ratio in data set [2] stood at 14.2; in data set [4], 23.

As to `CCCCCCCCCCCCCC(=O)O[C@@H]1[C@@H](C)[C@@]2(O)[C@@H](C=C(CO)C[C@@]3(O)C(=O)C(C)=C[C@@H]23)[C@@H]2C(C)(C)[C@]12OC(C)=O`, the pEC50 was less than 4.77 in data set [1] and less than 4.74 in data set [3]. Moreover, the selectivity ratio in data set [2] was determined as 1.9.

With `CC(=O)OCC1=C[C@H]2[C@@H]3C(C)(C)[C@]3(OC(C)=O)[C@H](OC(C)=O)[C@@H](C)[C@]2(O)[C@@H]2C=C(C)C(=O)[C@@]2(O)C1`, the figures for the pEC50 (in the data set with Chikungunya virus; in data set [1]; in data set [3]) were 4.49, 5.18 and 4.56, respectively. In addition, the selectivity ratio in data set [2] is 2.2; in data set [4], greater than 9.

For the molecule `CCCCCCCCCC(=O)O[C@@H]1[C@@H](C)[C@@]2(O)[C@@H](C=C(CO)C[C@]3(O)C(=O)C(C)=C[C@@H]23)[C@@H]2C(C)(C)[C@]12OC(=O)CCCCCCCCC`, the pEC50 is 8.22 in the data set with Chikungunya virus, 9.70 in data set [1] and 8.92 in data set [3]. The selectivity ratio in data set [2] is 686; in data set [4], 754.

Regarding `CCCCCCCCCC(=O)O[C@@]12[C@H](O)[C@@H](C)[C@@]3(O)[C@@H](C=C(CO)C[C@]4(O)C(=O)C(C)=C[C@@H]34)[C@@H]1C2(C)C`, the values for the pEC50 (in the data set on Chikungunya virus; in data set [1]; in data set [3]) were 5.66, 6.82 and 6.05, respectively. In addition, the selectivity ratio in data set [2] was determined as 9.7; in data set [4], 130.

In the case of `CCCCCCCCCCCCCC(=O)O[C@@H]1[C@@H](C)[C@@]2(O)[C@@H](C=C(CO)C[C@]3(O)C(=O)C(C)=C[C@@H]23)[C@@H]2C(C)(C)[C@]12OC(C)=O` [PHORBOL MYRISTATE ACETATE], the pEC50 is 9.15 in data set [1] and 9.05 in data set [3]. Besides, the selectivity ratio in data set [2] amounted to 1960; in data set [4] it was 220.

On to `CC1=C[C@H]2[C@@]3(O)[C@H](C)[C@@H](O)[C@]4(O)[C@H]([C@@H]3C=C(CO)C[C@]2(O)C1=O)C4(C)C` [PHORBOL], for which the pEC50 (with Chikungunya virus; in data set [1]; in data set [3]) was less than 3.46 each time. For the same molecule, the selectivity ratio in data set [2] and in data set [4] was greater than 1 throughout.

Take `CC(=O)OCC1=C[C@H]2[C@@H]3C(C)(C)[C@]3(OC(C)=O)[C@H](O)[C@@H](C)[C@]2(O)[C@@H]2C=C(C)C(=O)[C@@]2(O)C1`: the negative-log EC50 (pEC50) with Chikungunya virus was 4.61; in data set [1], 3.61; in data set [3], less than 3.55. Moreover, the selectivity ratio in data set [2] stood at 1.7; in data set [4], 1.

Take `CC(=O)O[C@@H]1[C@@H](C)[C@@]2(O)[C@@H](C=C(CO)C[C@]3(O)C(=O)C(C)=C[C@@H]23)[C@@H]2C(C)(C)[C@]12OC(C)=O`: the results for the negative-log EC50 (pEC50) (with Chikungunya virus; in data set [1]; in data set [3]) were 5.03, 6.00 and 5.32, respectively. The values for the selectivity ratio in data set [2] and in data set [4] were 4.2 and greater than 59, respectively.

`CNc1ccccc1C(=O)O[C@@H]1[C@@H](C)[C@@]2(O)[C@@H](C=C(CO)C[C@]3(O)C(=O)C(C)=C[C@@H]23)[C@@H]2C(C)(C)[C@]12OC(C)=O`: the values for the pEC50 (in the data set with Chikungunya virus; in data set [1]; in data set [3]) were 4.82, 5.52 and 8.05, respectively. Moreover, the results for the selectivity ratio in data set [2] and in data set [4] were 1.1 and 749, respectively.

In the case of `CCCCCCCCCCCCCC(=O)O[C@@]12[C@H](O)[C@@H](C)[C@@]3(O)[C@@H](C=C(CO)C[C@]4(O)C(=O)C(C)=C[C@@H]34)[C@@H]1C2(C)C`, the pEC50 was 6.00 with Chikungunya virus, 7.11 in data set [1] and 6.62 in data set [3]. The selectivity ratio in data set [2] turned out to be 9; in data set [4], 107.

Consider `CCCCCCCCC(=O)O[C@@H]1[C@@H](C)[C@@]2(O)[C@@H](C=C(COC(=O)Cc3ccc(O)c(OC)c3)C[C@]3(O)C(=O)C(C)=C[C@@H]23)[C@@H]2C(C)(C)[C@]12OC(=O)CCCCCCCC`, for which the pEC50 in the data set on Chikungunya virus was 6.22; in data set [1] it was 8.40; in data set [3], 7.44. Further, the results for the selectivity ratio in data set [2] and in data set [4] were 3.7 and 483, respectively.

For the molecule `C/C=C(\C)C(=O)O[C@@H]1[C@@H](C)[C@@]2(O)[C@@H](C=C(CO)C[C@]3(O)C(=O)C(C)=C[C@@H]23)[C@@H]2C(C)(C)[C@]12OC(=O)CCCCCCCCC`, the pEC50 with Chikungunya virus is 5.96; in data set [1], 9.70; in data set [3] it was 8.82. The selectivity ratio in data set [2] stood at 3.3; in data set [4] it was 600.

On to `CC(=O)O[C@@H]1[C@@H](C)[C@@]2(O)[C@@H](C=C(CO)C[C@]3(O)C(=O)C(C)=C[C@@H]23)[C@@H]2C(C)(C)[C@]12O`, for which the pEC50 with Chikungunya virus was less than 3.61; in data set [1], less than 3.51; in data set [3], less than 3.51. The selectivity ratio is 0.8 in data set [2] and greater than 1 in data set [4].

As to `CCCCCCCCCC(=O)O[C@@H]1[C@@H](C)[C@@]2(O)[C@@H](C=C(CO)C[C@]3(O)C(=O)C(C)=C[C@@H]23)[C@@H]2C(C)(C)[C@]12O`, the pEC50 in the data set with Chikungunya virus was 5.31; in data set [1] it was 5.70; in data set [3] it was 5.31. Moreover, the selectivity ratio in data set [2] came out at 1.5; in data set [4], 4.

Regarding `CCCCCC(=O)O[C@@H]1[C@@H](C)[C@@]2(O)[C@@H](C=C(CO)C[C@]3(O)C(=O)C(C)=C[C@@H]23)[C@@H]2C(C)(C)[C@]12OC(=O)CCCCC`, the negative-log EC50 (pEC50) was 5.49 with Chikungunya virus, 8.92 in data set [1] and 8.15 in data set [3]. Besides, the selectivity ratio in data set [2] is 1.8; in data set [4], 2890.

Take `CCCC(=O)O[C@@H]1[C@@H](C)[C@@]2(O)[C@@H](C=C(C=O)C[C@]3(O)C(=O)C(C)=C[C@@H]23)[C@@H]2C(C)(C)[C@]12OC(=O)CCC`: the pEC50 with Chikungunya virus was 4.88; in data set [1], less than 4.46; in data set [3], less than 4.70. Further, the selectivity ratio in data set [2] stood at 2.7.

As to `CC(=O)O[C@@]12[C@H](O)[C@@H](C)[C@@]3(O)[C@@H](C=C(CO)C[C@]4(O)C(=O)C(C)=C[C@@H]34)[C@@H]1C2(C)C`, the figures for the pEC50 (with Chikungunya virus; in data set [1]; in data set [3]) were less than 3.76, 4.00 and less than 3.66, respectively. Also, in data set [4], the selectivity ratio came to 1.

As usually defined, the pEC50 is the EC50 on a negative log10 scale, so that one unit is a factor of ten.
